ChEMBL document CHEMBL1124668, “Solid-phase synthesis of 16 potent (selective and nonselective) in vivo antagonists of oxytocin” (J Med Chem, 1989)
Starred links: 1 amine or outer side, 2 acyl side, 3 side chain; linkers in the order of their positions; H or OH if unused. Positions of bridges follow the written chain, without caps; N, C: chain ends. Non-standard residues stand in square brackets, D forms with d. Residues, ends and D or L forms follow the SMILES beside them. X1 = O=C(CC1(S[*:2])CCCCC1)[*:1]; Orn = NCCC[C@H](N)C(=O)O

What was measured:
Rattus norvegicus [1] = species on record: Rattus norvegicus; assay: Antioxytoxic activity in vitro in isolated uteri from estrogen pretreated rats suspended in Mg supplemented Dyke-Hastings solution.; assay type: functional; settings: read-out: pA2 (converted)
Summary of the method: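 Isolated rat uterus in bath medium with Mg2+; agonist USP Posterior Pituitary Reference Standard. pA2 is the −log of the effective molar antagonist concentration that reduces the response to a dose of agonist to the response to half that dose. It is interpolated semilogarithmically from concentrations above and below it. SEM is given where there are ≥4 independent estimates.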

Rattus norvegicus [2] = assay: (§1) Antivasopressor activity in vivo in phenoxybenzamine pre-treated rats.; assay type: functional, organism-based; settings: read-out: pA2 (converted)
Summary of the method: (§2)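 Rats pretreated with phenoxybenzamine, under urethane anesthesia; antagonist given iv; agonist USP Posterior Pituitary Reference Standard; read-out is pressor response. Effective dose (nmol/kg) is the dose that cuts the response to 2X units of agonist to that of 1X unit, interpolated semilogarithmically from bracketing doses. pA2 assumes a 67 mL/kg distribution volume. SEM is given where there are ≥4 independent estimates.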

Rattus norvegicus [3] = species on record: Rattus norvegicus; assay: Antioxytoxic activity in vitro in isolated uteri from estrogen pretreated rats suspended in Mg-free Dyke-Hastings solution.; settings: read-out: pA2 (converted)
Rattus norvegicus [4] = assay: Antioxytocic potencies (change in interuterine pressure) in vivo in estrogen pre-treated rats.; assay type: functional, organism-based; settings: read-out: pA2 (converted)
Summary of the method: (§3)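 Rats pretreated with estrogen, under urethane anesthesia; antagonist given iv; read-out is change in integrated intrauterine pressure; agonist synthetic oxytocin. Effective dose (nmol/kg) is the dose that cuts the response to 2X units of agonist to the response to 1X unit, interpolated on a semilog scale from doses above and below it. pA2 is derived assuming a 67 mL/kg distribution volume.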

Rattus norvegicus [5] = assay: In vivo inhibition of estrogen induced changes in interuterine pressure in rats.; assay type: functional; summary of the method: as §3
Rattus norvegicus [6] = assay: as §1; assay type: functional; summary of the method: as §2

CC[C@H](C)[C@@H]1NC(=O)C(Cc2ccc(OC)cc2)NC(=O)CC(C)(C)SSC[C@@H](C(=O)N2CCC[C@H]2C(=O)N[C@@H](CCCN=C(N)N)C(=O)NCC(N)=O)NC(=O)[C@H](CC(N)=O)NC(=O)[C@H](C(C)C)NC1=O (stereo in doubt)
Kb (Rattus norvegicus [1]): 7.76 nM | Kb (Rattus norvegicus [2]): 3.47 nM | Kb (Rattus norvegicus [3]): 17.8 nM | Kb (Rattus norvegicus [4]): 26.9 nM

CC[C@H](C)[C@@H]1NC(=O)C(Cc2ccc(OC)cc2)NC(=O)CC(C)(C)SSC[C@@H](C(=O)N2CCC[C@H]2C(=O)N[C@@H](CCCN=C(N)N)C(=O)NCC(N)=O)NC(=O)[C@H](CC(N)=O)NC(=O)[C@H](CCC(N)=O)NC1=O (stereo in doubt)
Kb (Rattus norvegicus [1]): 1.95 nM | Kb (Rattus norvegicus [2]): 3.55 nM | Kb (Rattus norvegicus [3]): 0.759 nM | Kb (Rattus norvegicus [4]): 24.5 nM

COc1ccc(C[C@@H]2NC(=O)CC3(CCCCC3)SSC[C@@H](C(=O)N3CCC[C@H]3C(=O)N[C@@H](CCCN=C(N)N)C(=O)NCC(N)=O)NC(=O)[C@H](CC(N)=O)NC(=O)[C@H](CCC(N)=O)NC(=O)[C@H](Cc3ccccc3)NC2=O)cc1
ED (Rattus norvegicus [5]): 17 nM/kg | ED (Rattus norvegicus [6]): 0.16 nM/kg

CC[C@H](C)[C@@H]1NC(=O)[C@H](Cc2ccc(OC)cc2)NC(=O)CC2(CCCCC2)SSC[C@@H](C(=O)N2CCC[C@H]2C(=O)N[C@@H](CCCN)C(=O)N[C@@H](CCCN=C(N)N)C(N)=O)NC(=O)[C@H](CC(N)=O)NC(=O)[C@H]([C@@H](C)O)NC1=O [listing 1 of 2 here]
ED (Rattus norvegicus [5]): 2.3 nM/kg | ED (Rattus norvegicus [6]): 0.76 nM/kg

CC[C@H](C)[C@@H]1NC(=O)[C@H](Cc2ccc(OC)cc2)NC(=O)CC2(CCCCC2)SSC[C@@H](C(=O)N2CCC[C@H]2C(=O)N[C@@H](CCCN)C(=O)N[C@@H](C)C(N)=O)NC(=O)[C@H](CC(N)=O)NC(=O)[C@H]([C@@H](C)O)NC1=O [listing 1 of 2 here]
ED (Rattus norvegicus [5]): 2.4 nM/kg | ED (Rattus norvegicus [6]): 8.1 nM/kg

CC[C@H](C)[C@@H]1NC(=O)[C@H](Cc2ccc(OC)cc2)NC(=O)CC2(CCCCC2)SSC[C@@H](C(=O)N2CCC[C@H]2C(=O)N[C@@H](CCCN)C(=O)N[C@@H](CCCN=C(N)N)C(N)=O)NC(=O)[C@H](CC(N)=O)NC(=O)[C@H]([C@@H](C)O)NC1=O [listing 2 of 2 here]
Kb (Rattus norvegicus [1]): 5.5 nM | Kb (Rattus norvegicus [2]): 11 nM | Kb (Rattus norvegicus [3]): 20.4 nM | Kb (Rattus norvegicus [4]): 28.8 nM

CC[C@H](C)[C@@H]1NC(=O)C(Cc2ccc(OC)cc2)NC(=O)CC2(CCCCC2)SSC[C@@H](C(=O)N2CCC[C@H]2C(=O)N[C@@H](CCCN=C(N)N)C(=O)NCC(N)=O)NC(=O)[C@H](CC(N)=O)NC(=O)[C@H](CCC(N)=O)NC1=O (stereo in doubt)
Kb (Rattus norvegicus [1]): 3.24 nM | Kb (Rattus norvegicus [2]): 8.32 nM | Kb (Rattus norvegicus [3]): 1.91 nM | Kb (Rattus norvegicus [4]): 15.8 nM

CC[C@H](C)[C@@H]1NC(=O)[C@H](Cc2ccc(OC)cc2)NC(=O)CC2(CCCCC2)SSC[C@@H](C(=O)N2CCC[C@H]2C(=O)N[C@@H](CCCN)C(=O)N[C@@H](Cc2ccc(O)cc2)C(N)=O)NC(=O)[C@H](CC(N)=O)NC(=O)[C@H]([C@@H](C)O)NC1=O (Y(Me)ITNCP[Orn]Y-NH2; linker N-5 via X1)
Kb (Rattus norvegicus [1]): 5.25 nM | Kb (Rattus norvegicus [2]): 95.5 nM | Kb (Rattus norvegicus [3]): 23.4 nM | Kb (Rattus norvegicus [4]): 14.8 nM

CC[C@H](C)[C@@H]1NC(=O)[C@H](Cc2ccc(OC)cc2)NC(=O)CC2(CCCCC2)SSC[C@@H](C(=O)N2CCC[C@H]2C(=O)N[C@@H](CCCN)C(=O)N[C@@H](C)C(N)=O)NC(=O)[C@H](CC(N)=O)NC(=O)[C@H]([C@@H](C)O)NC1=O [listing 2 of 2 here]
Kb (Rattus norvegicus [1]): 6.31 nM | Kb (Rattus norvegicus [2]): 112 nM | Kb (Rattus norvegicus [3]): 24 nM | Kb (Rattus norvegicus [4]): 34.7 nM

CC[C@H](C)[C@@H]1NC(=O)[C@H](Cc2ccc(OC)cc2)NC(=O)CC2(CCCCC2)SSC[C@@H](C(=O)N2CCC[C@H]2C(=O)N[C@@H](CCCN)C(=O)NCC(N)=O)NC(=O)[C@H](CC(N)=O)NC(=O)[C@H](CCC(N)=O)NC1=O (Y(Me)IQNCP[Orn]G-NH2; linker N-5 via X1)
Kb (Rattus norvegicus [1]): 13.2 nM | Kb (Rattus norvegicus [2]): 11 nM | Kb (Rattus norvegicus [3]): 3.02 nM | Kb (Rattus norvegicus [4]): 42.7 nM

CC[C@H](C)[C@@H]1NC(=O)C(Cc2ccc(OC)cc2)NC(=O)CC2(CCCCC2)SSC[C@@H](C(=O)N2CCC[C@H]2C(=O)N[C@@H](CCCCN)C(=O)NCC(N)=O)NC(=O)[C@H](CC(N)=O)NC(=O)[C@H](CCC(N)=O)NC1=O (stereo in doubt)
Kb (Rattus norvegicus [1]): 15.5 nM | Kb (Rattus norvegicus [2]): 20.9 nM | Kb (Rattus norvegicus [3]): 23.4 nM | Kb (Rattus norvegicus [4]): 58.9 nM
